The values below come from ChEMBL document CHEMBL1148267, “Synthesis and biological activity of a novel squalene epoxidase inhibitor, FR194738” (Bioorg Med Chem Lett, 2004).

A word on the logP: it is a log measure of how a compound divides between an organic and an aqueous phase. In general, pIC50 refers to the negative decadic logarithm of the IC50, by convention in mol/L. Read a low pIC50 as a high IC50. Usually AUC(0-t) stands for the area under the concentration-time curve up to a stated or last time point. Read a high AUC(0-t) as more exposure. As usually defined, the Tmax is the time from dosing to the highest level. As a reminder, the Cmax is the peak of the concentration-time curve. One may read the bioavailability as the share of a dose that reaches the circulation, judged against a reference dose that is usually intravenous.

pIC50: −log10 of the molar value.

The nature of data set [1]: Partition coefficient (logP). It is filed as physicochemical. As to conditions: octanol/water.
For the next data set, the species on record is Homo sapiens. The data set can be described thus: In vitro inhibitory activity was evaluated against human squalence epoxidase. It is filed as functional. The procedure, abridged: (§1)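 Source of enzyme: dog or rat liver microsomes, or HepG2 cell homogenate for human, solubilized in 2% Triton X-100. Each was incubated with AMO-1680, FAD, NADPH, EDTA, [³H]squalene and drug for 90 min at 37 °C. The reaction was stopped with ethanolic KOH. Non-saponifiable lipids were separated by silica TLC and 2,3-oxidosqualene radioactivity was counted to give IC50.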

The species entered for data set [2] is Canis familiaris. The data set can be described thus: In vitro inhibitory activity was evaluated against dog squalence epoxidase. It is filed as functional, Canis lupus familiaris. The procedure, abridged: as §1
For the next data set, the species on record is Rattus norvegicus. As to the kind of experiment: In vitro inhibitory activity was evaluated against rat squalence epoxidase. It counts as functional. The procedure, abridged:
as §1

Data set [3] in a line: Compound was evaluated for area under the curve (0-8 h). Details: time < 8 hr. The settings on record: rat, in vivo. It counts as ADME, organism-based. The method, boiled down: (§2)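 Rats dosed orally with a single 10 mg/kg dose, given as a suspension in 0.5% methylcellulose. Plasma was sampled to derive Cmax, Tmax, AUC over 0–8 h and bioavailability.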
Data set [4] in a line: Compound was evaluated for maximum time(Tmax) in suspension of 0.5% methylcellulose at a dose of 10 mg/kg in rat. It is filed as ADME, organism-based. Details: dose 10 mg/kg. The settings on record: in vivo. The method, boiled down: as §2
Data set [5] in a line: Compound was evaluated for maximum concentration (Cmax) in suspension of 0.5% methylcellulose at a dose of 10 mg/kg in rat. Set-up: dose 10 mg/kg. It is filed as ADME, organism-based. The settings on record: in vivo. The method, boiled down:
as §2

A short description of data set [6]: Bioavailability in rat. It is filed as ADME, organism-based. As to conditions: in vivo. The procedure, abridged: as §2
The subject of data set [7] is Canis familiaris. The data set can be described thus: Compound was evaluated for change in the effect of plasma lipoprotein cholesterol level (HDL) at a dose of 10 mg/kg/day. It counts as ADME, organism-based, Canis lupus familiaris. As to conditions: dog, in vivo. The method, boiled down: (§3)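 Male beagle dogs (9–11 kg, n=3) dosed orally twice daily for 28 days, at 3.2, 10 or 32 mg/kg/day. On day 14, serum lipoprotein fractions were separated by ultracentrifugation. LDL and HDL cholesterol were measured enzymatically and expressed as % change. Atherogenic index was taken as the LDL/HDL ratio.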

Data set [8] deals with Canis familiaris. The data set can be described thus: Compound was evaluated for change in the effect of plasma lipoprotein cholesterol level (LDL) at a dose of 3.2 mg/kg/day. It is filed as ADME, organism-based, Canis lupus familiaris. The settings on record: dog, in vivo. The method, boiled down: as §3
In data set [9] the test system is Canis familiaris. As to the kind of experiment: Compound was evaluated for artherogenic index in plasma lipoprotein cholesterol level (LDL cholesterol / HDL cholesterol) at a dose of 32 mg/kg/day. As to conditions: dog, in vivo. It is filed as ADME, organism-based, Canis lupus familiaris. The method, boiled down: as §3
The test system of data set [10] is Canis familiaris. As to the kind of experiment: Compound was evaluated for change in the effect of plasma lipoprotein cholesterol level (HDL) at a dose of 32 mg/kg/day. It counts as ADME, organism-based, Canis lupus familiaris. As to conditions: dog, in vivo. The procedure, abridged:
as §3

In data set [11] the test system is Canis familiaris. The data set can be described thus: Compound was evaluated for change in the effect of plasma lipoprotein cholesterol level (LDL) at a dose of 32 mg/kg/day. It counts as ADME, organism-based, Canis lupus familiaris. The settings on record: dog, in vivo. The procedure, abridged:
as §3

For data set [12], the system named is Canis familiaris. As to the kind of experiment: Compound was evaluated for artherogenic index in plasma lipoprotein cholesterol level (LDL cholesterol / HDL cholesterol) at a dose of 3.2 mg/kg/day. It is filed as ADME, organism-based, Canis lupus familiaris. The settings on record: dog, in vivo. The method, boiled down:
as §3

Data set [13] concerns Canis familiaris. The data set can be described thus: Compound was evaluated for artherogenic index in plasma lipoprotein cholesterol level (LDL cholesterol / HDL cholesterol) at a dose of 10 mg/kg/day. It is filed as ADME, organism-based, Canis lupus familiaris. The settings on record: dog, in vivo. The method, boiled down: as §3
The test system of data set [14] is Canis familiaris. As to the kind of experiment: Compound was evaluated for change in the effect of plasma lipoprotein cholesterol level (HDL) at a dose of 3.2 mg/kg/day. It is filed as ADME, organism-based, Canis lupus familiaris. The settings on record: dog, in vivo. The procedure, abridged: as §3
The test system of data set [15] is Canis familiaris. The data set can be described thus: Compound was evaluated for change in the effect of plasma lipoprotein cholesterol level (LDL) at a dose of 10 mg/kg/day. It counts as ADME, organism-based, Canis lupus familiaris. The settings on record: dog, in vivo. The procedure, abridged:
as §3

For the next data set, the system named is HepG2. The data set can be described thus: In vitro inhibitory activity was evaluated on cholesterol biosynthesis in HepG2 cells. The settings on record: Homo sapiens. It is filed as functional, cell-based. The procedure, abridged:
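HepG2 cells were kept overnight in 10% human lipoprotein-deficient serum, then preincubated 1 h with drug. [¹⁴C]acetate was added for 2 h. Cells were lysed and saponified with ethanolic KOH. Digitonin was added to the non-saponifiable lipids, and radioactivity of the digitonin-coprecipitable sterols was counted to give IC50.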

For the compound `C=CCC(CC=C)(COc1cccc(CN(CC)C/C=C/C#CC(C)(C)C)c1)OCc1ccsc1`, the logP in data set [1] (read-out: logP) worked out at 8.45. Moreover, the pIC50 in the data set listed under Homo sapiens (Homo sapiens) is 6.80.
Consider `CCN(C/C=C/C#CC(C)(C)C)Cc1cccc(OCCOCc2ccsc2)c1`, for which the logP in data set [1] (read-out: logP) was 6.6. In addition, the pIC50 was 7.60 in the data set filed under Homo sapiens (Homo sapiens) and 6.64 in the data set filed under Canis familiaris [2] (Canis lupus familiaris).
For `CCN(C/C=C/C#CC(C)(C)C)Cc1cccc(OCC(C)(C)OC(=O)c2ccsc2)c1` the same measures were 7.48, 7.64 and 6.43.
As for `CCN(C/C=C/C#CC(C)(C)C)Cc1cccc(OCC(CC)(CC)OCc2ccsc2)c1`, the logP in [1] (read-out: logP) came out at 8.36. For the same compound, in the data set filed under Homo sapiens (Homo sapiens), the pIC50 was 6.92.
In the case of `CCN(C/C=C/C#CC(C)(C)C)Cc1cccc(OCc2cc(-c3ccsc3)cs2)c1`, the pIC50 was 7.44 in the data set listed under Rattus norvegicus, 8.14 in the data set filed under Homo sapiens (Homo sapiens) and 7.37 in the data set listed under Canis familiaris [2] (Canis lupus familiaris). This compound also showed an AUC(0-t) at 8 h in data set [3] of 1390 ng·h/mL. Also, in data set [4], the Tmax turned out to be 1.67 h. Further, in [1] (read-out: logP), the logP came to 8.19. The compound also returned a Cmax in data set [5] of 329 ng/mL. In addition, the bioavailability in data set [6] amounted to 16.5%.
Consider `CN(C/C=C/C#CC(C)(C)C)Cc1cccc(OCC(C)(C)OCc2ccsc2)c1`, for which the logP in data set [1] (read-out: logP) was 6.78. The pIC50 was 7.96 in the data set listed under Homo sapiens (Homo sapiens) and 7.11 in the data set filed under Canis familiaris [2] (Canis lupus familiaris).
As for `CCN(C/C=C/C#CC(C)(C)C)Cc1cccc(OCC(C)(C)OCc2ccsc2)c1`, the logP in [1] (read-out: logP) was found to be 7.3. The pIC50 in the data set filed under Homo sapiens (Homo sapiens) is 8.27; in the data set listed under Canis familiaris [2], 7.47.
As to `CCCN(C/C=C/C#CC(C)(C)C)Cc1cccc(OCC(C)(C)OCc2ccsc2)c1`, in data set [1] (read-out: logP), the logP is 7.83. Further, the pIC50 in the data set listed under Homo sapiens (Homo sapiens) is 7.51; in the data set filed under Canis familiaris [2] (Canis lupus familiaris), 7.29.
For the compound `CCN(C/C=C/C#CC(C)(C)C)Cc1cccc(OCC(C)(C)OCc2ccsc2)c1.Cl`, the HDL with Canis familiaris [7] is given as -14%; in the data set with Canis familiaris [10], -27%; with Canis familiaris [14], 0%. Also, the LDL in the data set on Canis familiaris [8] was -2%; in the data set with Canis familiaris [11], -61%; in the data set on Canis familiaris [15] it was -47%. Also, the figures for the Activity in the data set with Canis familiaris [9], in the data set on Canis familiaris [12] and with Canis familiaris [13] were -47%, -2% and -38%, respectively. Further, the pIC50 in the data set filed under Rattus norvegicus is 7.60; in the data set listed under Homo sapiens, 8.01; in the data set listed under Canis familiaris [2], 7.85. Also, the AUC(0-t) at 8 h in data set [3] was determined as 1870 ng·h/mL. In [4], the Tmax was found to be 1.17 h. Further, the logP in data set [1] stood at 7.3. In [5], the concentration peaked (Cmax) at 486 ng/mL. The bioavailability in data set [6] was 32.9%.
As to `CC(C)n1c(/C=C/[C@H](O)C[C@H](O)CC(=O)O)c(-c2ccc(F)cc2)c2ccccc21` [FLUVASTATIN], the pIC50 in the data set on HepG2 is 7.55.
Still for that read-out and setting: as for `CC[C@H](C)C(=O)O[C@H]1C[C@H](O)C=C2C=C[C@H](C)[C@H](CC[C@@H](O)C[C@@H](O)CC(=O)O)[C@H]21` [PRAVASTATIN], the figure is […].
`CCC(C)(C)C(=O)O[C@H]1C[C@@H](C)C=C2C=C[C@H](C)[C@H](CC[C@@H]3C[C@@H](O)CC(=O)O3)[C@H]21` [SIMVASTATIN] showed a pIC50 in the data set on HepG2 of 7.40.
